Measured values reported in ChEMBL document CHEMBL4689842, “EUbOPEN Chemogenomics Library wave 1” (2021).

Test system: U2OS
Assay: Multiplex assay against U2OS
Type: toxicity, cell-based
Settings: human
How it was run: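 Imaging took place on a CQ1 microscope at 37°C and 5% CO2 once compound had been added to live cells stained at seeding with Hoechst33342, BioTracker Green Microtubule Cytoskeleton Dye, MitoTracker Red and Annexin V Alexa Fluor 680. CellPathfinder machine-learning gating classed cells as Hoechst high-intensity objects or normal cells, classed normal cells as having healthy, pyknosed or fragmented nuclei, and classed pyknosed cells as mitotic or apoptotic. Tubulin, mitochondrial-mass and membrane-permeability phenotypes are per cents of the healthy-nucleus cells.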

[1] = 12 h, 1 µM, compound concentration 1 uM, replicate 1
[2] = 12 h, 1 µM, compound concentration 1 uM, replicate 2
[3] = 12 h, 10 µM, compound concentration 10 uM, replicate 1
[4] = 12 h, 10 µM, compound concentration 10 uM, replicate 2
[5] = 24 h, 1 µM, compound concentration 1 uM, replicate 1
[6] = 24 h, 1 µM, compound concentration 1 uM, replicate 2
[7] = 24 h, 10 µM, compound concentration 10 uM, replicate 1
[8] = 24 h, 10 µM, compound concentration 10 uM, replicate 2
[9] = 48 h, 1 µM, compound concentration 1 uM, replicate 1
[10] = 48 h, 1 µM, compound concentration 1 uM, replicate 2
[11] = 48 h, 10 µM, compound concentration 10 uM, replicate 1
[12] = 48 h, 10 µM, compound concentration 10 uM, replicate 2

## Cc1ccc2c(c1)c1c(n2CCc2ccc(C)nc2)CCN(C)C1 [LATREPIRDINE]
[1]
  Population Apoptotic (%): 53%
  Population Fragmented Nuclei (%): 8%
  Population Healthy Nuclei (%): 81%
  Population Hoechst High Intensity Objects (%): 7%
  Population Membrane Permeable-Phenotype (%): 6%
  Population Mitochondria Different-Phenotype (%): 46%
  Population Mitotic Cells (%): 46%
  Population Normal (%): 92%
  Population Pyknosed Nuclei (%): 9%
  Population Tubulin-Different-Phenotype (%): 42%
  Total Cell Count: 147
[2]
  Population Apoptotic (%): 100%
  Population Fragmented Nuclei (%): 27%
  Population Healthy Nuclei (%): 67%
  Population Hoechst High Intensity Objects (%): 16%
  Population Membrane Permeable-Phenotype (%): 5%
  Population Mitochondria Different-Phenotype (%): 27%
  Population Mitotic Cells (%): 0%
  Population Normal (%): 83%
  Population Pyknosed Nuclei (%): 4%
  Population Tubulin-Different-Phenotype (%): 27%
  Total Cell Count: 61
[3]
  Population Apoptotic (%): 47%
  Population Fragmented Nuclei (%): 11%
  Population Healthy Nuclei (%): 64%
  Population Hoechst High Intensity Objects (%): 7%
  Population Membrane Permeable-Phenotype (%): 21%
  Population Mitochondria Different-Phenotype (%): 97%
  Population Mitotic Cells (%): 52%
  Population Normal (%): 92%
  Population Pyknosed Nuclei (%): 24%
  Total Cell Count: 142
[4]
  Population Apoptotic (%): 88%
  Population Fragmented Nuclei (%): 7%
  Population Healthy Nuclei (%): 65%
  Population Hoechst High Intensity Objects (%): 8%
  Population Membrane Permeable-Phenotype (%): 42%
  Population Mitochondria Different-Phenotype (%): 100%
  Population Mitotic Cells (%): 11%
  Population Normal (%): 91%
  Population Pyknosed Nuclei (%): 26%
  Population Tubulin-Different-Phenotype (%): 100%
  Total Cell Count: 103
[5]
  Population Apoptotic (%): 47%
  Population Fragmented Nuclei (%): 6%
  Population Healthy Nuclei (%): 83%
  Population Hoechst High Intensity Objects (%): 3%
  Population Membrane Permeable-Phenotype (%): 4%
  Population Mitochondria Different-Phenotype (%): 38%
  Population Mitotic Cells (%): 52%
  Population Normal (%): 96%
  Population Pyknosed Nuclei (%): 10%
  Population Tubulin-Different-Phenotype (%): 30%
  Total Cell Count: 166
[6]
  Population Apoptotic (%): 55%
  Population Fragmented Nuclei (%): 23%
  Population Healthy Nuclei (%): 67%
  Population Hoechst High Intensity Objects (%): 13%
  Population Membrane Permeable-Phenotype (%): 10%
  Population Mitochondria Different-Phenotype (%): 27%
  Population Mitotic Cells (%): 44%
  Population Normal (%): 86%
  Population Pyknosed Nuclei (%): 8%
  Population Tubulin-Different-Phenotype (%): 14%
  Total Cell Count: 74
[7]
  Population Apoptotic (%): 71%
  Population Fragmented Nuclei (%): 12%
  Population Healthy Nuclei (%): 54%
  Population Hoechst High Intensity Objects (%): 8%
  Population Membrane Permeable-Phenotype (%): 24%
  Population Mitochondria Different-Phenotype (%): 97%
  Population Mitotic Cells (%): 28%
  Population Normal (%): 91%
  Population Pyknosed Nuclei (%): 33%
  Population Tubulin-Different-Phenotype (%): 100%
  Total Cell Count: 172
[8]
  Population Apoptotic (%): 76%
  Population Fragmented Nuclei (%): 4%
  Population Healthy Nuclei (%): 56%
  Population Hoechst High Intensity Objects (%): 4%
  Population Membrane Permeable-Phenotype (%): 56%
  Population Mitochondria Different-Phenotype (%): 100%
  Population Mitotic Cells (%): 24%
  Population Normal (%): 95%
  Population Pyknosed Nuclei (%): 38%
  Total Cell Count: 119
[9]
  Population Apoptotic (%): 40%
  Population Fragmented Nuclei (%): 4%
  Population Healthy Nuclei (%): 81%
  Population Hoechst High Intensity Objects (%): 2%
  Population Membrane Permeable-Phenotype (%): 6%
  Population Mitochondria Different-Phenotype (%): 11%
  Population Mitotic Cells (%): 59%
  Population Normal (%): 97%
  Population Pyknosed Nuclei (%): 13%
  Population Tubulin-Different-Phenotype (%): 22%
  Total Cell Count: 150
[10]
  Population Apoptotic (%): 60%
  Population Fragmented Nuclei (%): 17%
  Population Healthy Nuclei (%): 75%
  Population Hoechst High Intensity Objects (%): 10%
  Population Membrane Permeable-Phenotype (%): 16%
  Population Mitochondria Different-Phenotype (%): 8%
  Population Mitotic Cells (%): 40%
  Population Normal (%): 89%
  Population Pyknosed Nuclei (%): 7%
  Population Tubulin-Different-Phenotype (%): 10%
  Total Cell Count: 68
[11]
  Population Apoptotic (%): 64%
  Population Fragmented Nuclei (%): 14%
  Population Healthy Nuclei (%): 43%
  Population Hoechst High Intensity Objects (%): 6%
  Population Membrane Permeable-Phenotype (%): 28%
  Population Mitochondria Different-Phenotype (%): 90%
  Population Mitotic Cells (%): 35%
  Population Normal (%): 93%
  Population Pyknosed Nuclei (%): 41%
  Population Tubulin-Different-Phenotype (%): 95%
  Total Cell Count: 240
[12]
  Population Apoptotic (%): 62%
  Population Fragmented Nuclei (%): 13%
  Population Healthy Nuclei (%): 44%
  Population Hoechst High Intensity Objects (%): 5%
  Population Membrane Permeable-Phenotype (%): 52%
  Population Mitochondria Different-Phenotype (%): 94%
  Population Mitotic Cells (%): 37%
  Population Normal (%): 95%
  Population Pyknosed Nuclei (%): 42%
  Population Tubulin-Different-Phenotype (%): 97%
  Total Cell Count: 156
